Assay results: ChEMBL document CHEMBL1156797, “Synthesis and antiplasmodial activity of new indolone N-oxide derivatives” (J Med Chem, 2010); call rule not given here

Assays:
[1] = Cytotoxicity against human KB cells after 72 hrs by alamar blue assay; type: cell-based
Procedure, shortened: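 KB cells were seeded at 4×10^4 cells/mL in RPMI 1640 with 10% heat-inactivated FCS and left 24 h at 37 °C, 5% CO2. A dilution series was added in triplicate for 72 h, then AlamarBlue for 2–4 h. Fluorescence was read at ex 530/em 585 nm, with podophyllotoxin as positive control and values from curve fitting.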

Plasmodium falciparum [2] = experiment: Resistance index, ratio of IC50 for chloroquine-resistant Plasmodium falciparum K1 to IC50 for drug-sensitive Plasmodium falciparum 3D7; type: functional
[3] = Cytotoxicity against human MCF7 cells after 48 hrs by MTT assay; type: cell-based
[4] = Selectivity index, ratio of CC50 for human KB cells to IC50 for drug-sensitive Plasmodium falciparum 3D7; type: functional
Procedure, shortened: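 The 3D7 value came from [3H]hypoxanthine incorporation: synchronized culture at 0.5% parasitaemia, 2.5% hematocrit, Albumax-supplemented medium, 2-fold dilutions from 100 to 0.05 μM in triplicate, label added at 24 h and harvested at 48 h.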

Plasmodium berghei [5] = experiment: Antimalarial activity against Plasmodium berghei ANKA infected Swiss mice (Mus musculus) assessed as reduction in parasitemia at 30 mg/kg, perorally after 3 days measured on day 4; type: functional; design: scale not given: the % may be the effect or the level left; settings: route oral
Procedure, shortened: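 Male Swiss outbred CD-1 mice (20 g) were infected iv with 2×10^6 P. berghei ANKA-infected red cells and put in groups of five per dose. Dosing was by oral gavage in suspending vehicle (0.5% Na carboxymethylcellulose, 0.5% benzyl alcohol, 0.4% Tween 80, 0.9% NaCl), starting 3 h postinfection, then once daily on days 1–3. Day-4 Giemsa films; % inhibition against untreated mean parasitaemia.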

Plasmodium falciparum [6] = experiment: Antimalarial activity against drug-sensitive Plasmodium falciparum 3D7 assessed as [3H]hypoxanthine incorporation by scintillation counting; type: functional, organism-based
Plasmodium falciparum [7] = experiment: Antimalarial activity against chloroquine-resistant Plasmodium falciparum FcB1 assessed as [3H]hypoxanthine incorporation after 48 hrs by beta-counter; type: functional, organism-based; settings: FcB1/Columbia
Procedure, shortened: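 Primary assay (Toulouse) on FcB1 cultured in RPMI with 25 mM HEPES and 10% human serum, O RBCs. Serial dilutions in triplicate, 2% parasitaemia, 2% haematocrit, 48 h at 37 °C, 5% CO2. [3H]-hypoxanthine added at 24 h, freeze-thaw harvest, β-counting. IC50 by linear regression on the linear segment of the semilog inhibition curve. Three independent repeats.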

Plasmodium falciparum [8] = experiment: Resistance index, ratio of IC50 for chloroquine-resistant Plasmodium falciparum FcB1 to IC50 for drug-sensitive Plasmodium falciparum 3D7; type: functional
Plasmodium berghei [9] = experiment: Antimalarial activity against Plasmodium berghei ANKA infected Swiss mice (Mus musculus) assessed as reduction in parasitemia at 30 mg/kg, intraperitoneally after 3 days measured on day 4; type: functional; design: scale not given: the % may be the effect or the level left; settings: route intraperitoneal
Procedure, shortened: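 P. berghei ANKA in male Swiss outbred CD-1 mice (20 g), kept specific pathogen-free. Infection was iv with 2×10^6 infected red cells on day 0, then mice were randomized into groups of five per dose. Compound was given ip in 0.05% Tween 80. Parasitaemia was read from Giemsa-stained blood films on day 4 and expressed as % inhibition from group arithmetic mean parasitaemia versus the untreated group.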

[10] = Selectivity index, ratio of CC50 for human MCF7 cells to IC50 for chloroquine-resistant Plasmodium falciparum FcB1; type: functional
Procedure, shortened: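 XTT 0.5 mg/mL added for 180 min, formazan read at 450 nm, value taken from dose–response curves, two experiments in triplicate. This CC50 is divided by the FcB1 IC50 to give the index.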

[11] = Metabolic stability in CD1 mouse liver microsomes assessed as half life; type: ADME, Microsome
Plasmodium falciparum [12] = experiment: Antimalarial activity against Plasmodium falciparum K1 assessed as [3H]hypoxanthine incorporation by scintillation counting; type: functional, organism-based
Plasmodium berghei [13] = experiment: Antimalarial activity against Plasmodium berghei NK65 infected Swiss mice (Mus musculus) assessed as reduction in parasitemia treated intraperitoneally for 3 days measured on day 4; settings: NK65, ip
Plasmodium berghei [14] = experiment: Antimalarial activity against Plasmodium berghei NK65 infected Swiss mice (Mus musculus) assessed as reduction in parasitemia at 10 mg/kg, intraperitoneally after 3 days measured on day 4; design: scale not given: the % may be the effect or the level left; settings: route intraperitoneal
[15] = Inhibition of beta-hematin formation assessed as biocrystallization by UV-visible assay; type: functional
Plasmodium berghei [16] = experiment: Antimalarial activity against Plasmodium berghei NK65 infected Swiss mice (Mus musculus) assessed as reduction in parasitemia at 48 mg/kg, intraperitoneally after 3 days measured on day 4; design: scale not given: the % may be the effect or the level left; settings: route intraperitoneal
Mus musculus = experiment: Toxicity in Swiss mouse at 140 mg/kg, ip; type: organism-based; design: dose 140 mg/kg, route intraperitoneal; settings: in vivo

| Compound | CC50 at 72 h [1] [nM] | Ratio IC50 (Plasmodium falciparum [2]) | CC50 at 48 h [3] [nM] | Ratio CC50/IC50 [4] | Activity (Plasmodium berghei [5]) [%] | IC50 (Plasmodium falciparum [6]) [nM] | IC50 (Plasmodium falciparum [7]) [nM] | Ratio IC50 (Plasmodium falciparum [8]) | Activity (Plasmodium berghei [9]) [%] | Ratio CC50/IC50 [10] | half-life [11] [min] | IC50 (Plasmodium falciparum [12]) [nM] | ED50 (Plasmodium berghei [13]) [mg/kg] | Activity (Plasmodium berghei [14]) [%] | IC50 [15] | Activity (Plasmodium berghei [16]) [%] | Activity (Mus musculus) |
| --- | --- | --- | --- | --- | --- | --- | --- | --- | --- | --- | --- | --- | --- | --- | --- | --- | --- |
| COc1ccc(C2=[N+]([O-])c3ccccc3C2=O)cc1 | 457000 | 1.2 | > 39500 | 4525 | 32.4 | 101 | 195 | 1.9 | 40.5 | >202 | 16 | 124 | – | – | – | – | – |
| CCN(CC)CCCC(C)Nc1ccnc2cc(Cl)ccc12 (stereo unspecified) [CHLOROQUINE] | 44000 | – | 19400 | – | – | – | – | – | – | – | – | – | 3 | 100 | – | – | – |
| COc1ccc2c(c1)C(=O)C(c1ccc(OC(C)C)cc1)=[N+]2[O-] | 321000 | 2.5 | > 32100 | 10031 | 25.1 | 32 | 17 | 0.5 | 30.4 | > 1890 | 6 | 81.3 | – | – | – | – | – |
| COc1ccc2c(c1)C(=O)C(c1ccc(N(C)C)cc1)=[N+]2[O-] | 338000 | – | 43900 | 198823 | 20.9 | 1.7 | < 3 | 2.9 | 15.3 | > 14600 | 6 | – | – | – | – | – | – |
| O=C1C(c2ccccc2)=[N+]([O-])c2ccccc21 | – | – | 19500 | – | – | – | 889 | – | – | 22 | – | – | – | – | Not Active | – | – |
| CCOc1ccc(C2=[N+]([O-])c3cc4c(cc3C2=O)OCO4)cc1 | – | – | 51900 | – | – | – | 156 | – | – | 332 | – | – | – | – | Not Active | – | – |
| C[C@H]1[C@H](OC(=O)CCC(=O)[O-])O[C@@H]2O[C@@]3(C)CC[C@H]4[C@H](C)CC[C@@H]1[C@@]24OO3.[Na+] [SODIUM ARESUNATE] | 36200 | 1 | 9800 | 9045 | – | 4 | 6 | 1.5 | – | 1633 | – | 4 | – | – | – | – | – |
| COc1ccc2c(c1)C(=O)C(c1ccc(C)cc1)=[N+]2[O-] | 56000 | 0.7 | > 37500 | 2074 | – | 27 | 52 | 1.9 | – | >721 | – | 20 | – | – | – | – | – |
| COc1ccc2c(c1)C(=O)C(c1cccc(Cl)c1)=[N+]2[O-] | 64000 | 0.7 | 5200 | 688 | – | 139 | 21 | 0.2 | – | 248 | – | 96 | – | – | – | – | – |
| O=C1C(c2ccc(Cl)cc2)=[N+]([O-])c2cc3c(cc21)OCO3 | 27000 | 1.5 | 15900 | 450 | 14.5 | 58 | 75 | 1.3 | 62.1 | 212 | < 1 | 88 | 16 | – | – | 81 | Non-toxic |
| COc1ccc2c(c1)C(=O)C(c1ccc(Oc3ccccc3)cc1)=[N+]2[O-] | 5600 | <0.04 | 7700 | 151 | – | 37 | 193 | 5.2 | – | 40 | – | < 1.5 | – | – | – | – | – |
| COc1ccc2c(c1)C(=O)C(c1ccc(Cl)c(C(F)(F)F)c1)=[N+]2[O-] | < 1400 | 0.1 | 13500 | <20 | – | 69 | 50 | 0.7 | – | 270 | – | 5 | – | – | – | – | – |
